Assay results from ChEMBL document CHEMBL1124405, “Synthesis and copper-dependent antimycoplasmal activity of 1-amino-3-(2-pyridyl)isoquinoline derivatives. 2. Amidines” (1989).
Converted amounts (≈) assume the structure as drawn.

Tests used:
Assay type in all cases: functional
[1] = system: Mycoplasmoides gallisepticum; test: The anti-mycoplasmal activity against Mycoplasma gallisepticum K514 with the addition of copper at 40 uM CuSO4
Summary of the method: (§1)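 Broth-dilution MIC in modified Adler medium at pH 8.0, with heat-inactivated horse serum, benzylpenicillin and phenol red. CuSO4 was added to a final 40 μM. Compounds were in DMSO (final 1.25%) and tested in serial 2-fold dilutions, in duplicate, up to 100 μM. Each tube (3 mL) received 1 mL of fresh culture (A660 0.22, pH 6.8) and was incubated at 37 °C for 24 h. MIC was the lowest concentration without indicator color change.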

[2] = system: Mycoplasmoides gallisepticum; test: The anti-mycoplasmal activity was determined against Mycoplasma gallisepticum K514 without the addition of copper
Summary of the method: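 No copper was added; the medium's copper was below 3 μM. The medium was modified Adler at pH 8.0, with horse serum, benzylpenicillin and phenol red. Compounds were in DMSO (final 1.25%) and tested in serial 2-fold duplicate dilutions up to 100 μM. Each tube held 3 mL of medium plus 1 mL of fresh culture (A660 0.22) and was incubated at 37 °C for 24 h. MIC was the lowest concentration preventing phenol red color change.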

[3] = system: Mycoplasmoides gallisepticum; test: The anti-mycoplasmal activity was determined against Mycoplasma gallisepticum K514 with the addition of copper (40 uM CuSO4); summary of the method: as §1

MIC [1]	MIC [2]	MIC [3]	Molecule
–	> 100 µM	> 100 µM	Cc1cccc2c(NC(=N)c3ccccn3)nc(-c3ccccc3)cc12
0.45 µM (≈ 0.0996 µg/mL)	452 µM (≈ 100 µg/mL)	–	Nc1nc(-c2ccccn2)cc2ccccc12
–	0.78 µM (≈ 0.276 µg/mL)	0.104 µM (≈ 0.0369 µg/mL)	COc1ccc(C(=N)Nc2nc(-c3ccccn3)cc3ccccc23)cc1
–	0.78 µM (≈ 0.264 µg/mL)	0.0683 µM (≈ 0.0231 µg/mL)	Cc1ccc(C(=N)Nc2nc(-c3ccccn3)cc3ccccc23)cc1
–	0.39 µM (≈ 0.132 µg/mL)	0.065 µM (≈ 0.0221 µg/mL)	Cc1cccc(C(=N)Nc2nc(-c3ccccn3)cc3ccccc23)n1
–	> 10 µM	0.78 µM (≈ 0.307 µg/mL)	N=C(Nc1nc(-c2ccccn2)cc2ccccc12)c1ccc(Cl)c(Cl)c1
–	0.39 µM (≈ 0.127 µg/mL)	0.039 µM (≈ 0.0127 µg/mL)	N=C(Nc1nc(-c2ccccn2)cc2ccccc12)c1ccncc1
–	6.25 µM (≈ 2.24 µg/mL)	0.195 µM (≈ 0.07 µg/mL)	N=C(Nc1nc(-c2ccccn2)cc2ccccc12)c1cccc(Cl)c1
–	0.1 µM (≈ 0.0916 µg/mL)	0.1 µM (≈ 0.0916 µg/mL)	CC[C@H]1OC(=O)C[C@@H](O)[C@H](C)[C@@H](O[C@@H]2O[C@H](C)[C@@H](O[C@H]3C[C@@](C)(O)[C@@H](O)[C@H](C)O3)[C@H](N(C)C)[C@H]2O)[C@@H](CC=O)C[C@@H](C)C(=O)/C=C/C(C)=C/[C@@H]1CO[C@@H]1O[C@H](C)[C@@H](O)[C@@H](OC)[C@H]1OC [TYLOSIN]

More lines, now with the values behind:

Molecule	MIC [1]	MIC [2]	MIC [3]
N=C(Nc1ccccn1)c1ccccn1	250 µM (≈ 49.6 µg/mL)	> 500 µM	–
N=C(Nc1nc(-c2ccccn2)cc2ccccc12)c1ccccc1	–	0.195 µM (≈ 0.0633 µg/mL)	0.0634 µM (≈ 0.0206 µg/mL)
N=C(Nc1nc(-c2ccccn2)cc2ccccc12)c1cnccn1	–	0.195 µM (≈ 0.0636 µg/mL)	0.039 µM (≈ 0.0127 µg/mL)
Cc1cc(C(=N)Nc2nc(-c3ccccn3)cc3ccccc23)ccn1	–	0.39 µM (≈ 0.132 µg/mL)	0.065 µM (≈ 0.0221 µg/mL)
N=C(Nc1nc(-c2ccccn2)cc2ccccc12)c1ccccn1	–	0.39 µM (≈ 0.127 µg/mL)	0.0325 µM (≈ 0.0106 µg/mL)
N=C(Nc1nc(-c2ccccn2)cc2ccccc12)c1ccc(Cl)cc1	–	6.25 µM (≈ 2.24 µg/mL)	0.195 µM (≈ 0.07 µg/mL)
N=C(Nc1nc(-c2ccccn2)cc2ccccc12)c1ncccn1	–	0.195 µM (≈ 0.0636 µg/mL)	0.0325 µM (≈ 0.0106 µg/mL)
CUPRIC SULFATE	–	700 µM	–
Cc1cccc(C(=N)Nc2nc(-c3ccccn3)cc3ccccc23)c1	–	0.78 µM (≈ 0.264 µg/mL)	0.0488 µM (≈ 0.0165 µg/mL)
COc1cccc(C(=N)Nc2nc(-c3ccccn3)cc3ccccc23)c1	–	1.56 µM (≈ 0.553 µg/mL)	0.078 µM (≈ 0.0276 µg/mL)
Cc1cc(C)nc(C(=N)Nc2nc(-c3ccccn3)cc3ccccc23)n1	0.0455 µM (≈ 0.0161 µg/mL)	0.195 µM (≈ 0.0691 µg/mL)	–
